Results taken from the RNAGym collection of RNA variant scans (doi:10.1126/science.aae0568).
This sample holds only a part of the variants without activity.

B1: tRNA (parent)
chain: GUUCCGUUGGCGUAAUGGUAACGCGUCUCCCUCCUAAGGAGAAGACUGCGGGUUCGAGUCCCGUACGGAACG

Variants of: B1
Test: yeast fitness relative to wild type (ratio to wild type); higher = fitter; tRNA-Arg(CCU), competitive growth, 37 C, YPD
Summary of the method: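 Gene amplicons from the start population and from each of six end populations were read by 100-nucleotide paired-end sequencing. Those end populations came from pooled Saccharomyces cerevisiae strains carrying tRNA-Arg(CCU) gene variants at the native locus, competed in YPD at 37°C for 24 hours. Fitness relative to wild type was worked out from changes in genotype frequencies. Genotypes needed ≥ 100 starting reads, and estimates < 0.5 were set to 0.5.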

Point of comparison: C4U C31G A37G, yeast fitness 0.526. Against it:
- C4U G52C U59C — lower, ≤ 0.5
- C4U C31G A65U G67C — lower, ≤ 0.5
- C4U G10A G23C C49A G68C — lower, ≤ 0.5
- C4U G10C U35C G41A C49U — lower, ≤ 0.5
- C4U G18A G23C C24G C46G — lower, ≤ 0.5
- C4U G56A G67A — higher, 0.649
- C4U C49U G58C — higher, 0.782
- C4U U7A U8A — lower, ≤ 0.5
- C4U G23C G39C G44A — lower, ≤ 0.5
- C4U U7A C33G A42C — lower, ≤ 0.5
- C4U U16A A37C — lower, ≤ 0.5
- C4U G9C G18A C29G C31U U32C G50C — lower, ≤ 0.5
- C4U U16A A20C — higher, 0.58
- C4U U16A A20G — higher, 0.665
- C4U G9A C11U C34A C55A A65C — lower, ≤ 0.5
- C4U C49U C55A — lower, ≤ 0.5
- C4U G17C — higher, 0.709
- C4U U7C — higher, 1.08
- C4U U7A G10C C27G U32A — lower, ≤ 0.5
- C4U G44C C46A G56C — lower, ≤ 0.5
- C4U G41A A42C — lower, ≤ 0.5
- C4U C66G — higher, 0.75
- C4U G6C A14U C24G G58C — higher, 0.531
- C4U C31G C55U G68C — lower, ≤ 0.5
- C4U G17A A37U U59C — lower, ≤ 0.5
- C4U G10C U35C G41A C62G A70U — lower, ≤ 0.5
- C4U G51C G58A U59G — lower, ≤ 0.5
- C4U C31U G52C C61A — lower, ≤ 0.5
- C4U G18A A69U — higher, 0.743
- C4U G52A — higher, 0.727
- C4U G25A G41A G56C A65C — lower, ≤ 0.5
- C4U G9A C22G A42U U64A G67A — higher, 0.58
- C4U G23C A36C A70U — lower, ≤ 0.5
- C4U G18A G23C C24G C46G C66G — lower, ≤ 0.5
- C4U G18A C22U A40C G68C — higher, 0.591
- C4U G10C U35C G41A — lower, ≤ 0.5
- C4U C61G C62A — lower, ≤ 0.5
- C4U C61G C62G — lower, ≤ 0.5
- C4U G12A C27G C34A C49G — lower, ≤ 0.5
- C4U G10A C24U C61A — higher, 0.623
- C4U G18C A21G A57C — lower, ≤ 0.5
- C4U G56C A65U — lower, ≤ 0.5
- C4U G25A G48C C62A — higher, 0.551
- C4U C34A — higher, 0.846
- C4U C33A C61U — higher, 0.597
- C4U U8A A20G C24A G52C — higher, 0.598
- C4U G9A C33G — higher, 0.639
- C4U G39C C49U — higher, 0.62
- C4U G25A G56A — higher, 0.645
- C4U G18A A20G G23C C24G C46G — lower, ≤ 0.5
- C4U G10A G12A — higher, 0.653
- C4U G17A C34A A57U — lower, ≤ 0.5
- C4U G9A C24G C29G G67A — lower, ≤ 0.5
- C4U U13G A36U — higher, 0.655
- C4U U16A A20C U54A G67U — lower, ≤ 0.5
- C4U G18C G51A C66A — lower, ≤ 0.5
- C4U G12A A20G C22U C62U A65C — lower, ≤ 0.5
- C4U G9C A45G C61A — lower, ≤ 0.5
- C4U U16A A20G C49U C66U — lower, ≤ 0.5
- C4U G9C C61A A69C — lower, ≤ 0.5
- C4U G9A C27G U32A G52A — lower, ≤ 0.5
- C4U U7C C49G — higher, 0.534
- C4U G12A C24A C61U — higher, 0.609
- C4U G25C C30G C55A — higher, 0.561
- C4U C31U C61U G68C — lower, ≤ 0.5
- C4U G12C C46U G50A — higher, 0.608
- C4U U13A A14U C29U A37G G67A — lower, ≤ 0.5
- C4U G44C — higher, 1.01
- C4U G44A — higher, 1.05
- C4U C34U G68C — lower, ≤ 0.5
- C4U G12C A20G U47A C49U A57U C61A — higher, 0.572
- C4U C55G A65G — lower, ≤ 0.5
- C4U G10C G17C C27G G38C U54G — lower, ≤ 0.5
- C4U G18C A45U C49U — lower, ≤ 0.5
- C4U C46A G50A C61U C62U — higher, 1.09
- C4U U8G G12A — higher, 0.539
- C4U U13C C29G G38C — lower, ≤ 0.5
- C4U G9A C11U C34A — lower, ≤ 0.5
- C4U G67A A69U — higher, 0.684
- C4U C31A A37C G48A G58C — lower, ≤ 0.5
- C4U C60G A69C — lower, 0.52
- C4U C33G C60G — lower, ≤ 0.5
- C4U G52A C55U U64C — lower, ≤ 0.5
- C4U G10C C24G C49U — lower, ≤ 0.5
- C4U C55G — higher, 0.636
- C4U C55A — higher, 0.701
- C4U G10C C60G G67A — lower, ≤ 0.5
- C4U G48C C55G A69U — lower, ≤ 0.5
- C4U U13C C24U C49U — lower, ≤ 0.5
- C4U G6A A14C A65C — lower, ≤ 0.5
- C4U U8C A40U G50C — lower, ≤ 0.5
- C4U U8C C29U A43U — lower, ≤ 0.5
- C4U C66G A70U — higher, 0.608
- C4U C34G G63C A69C — lower, ≤ 0.5
- C4U G12A G48C — higher, 0.648
- C4U U8A C30U U32G U35A C62U A69C — lower, ≤ 0.5
- C4U G10A C60G C66G A69U — lower, ≤ 0.5
- C4U U7A U54G — lower, ≤ 0.5
- C4U C31G C34G A43U G68C A69G — lower, ≤ 0.5
- C4U U7A A20G C24A G51A — lower, ≤ 0.5
- C4U G39C G48C — higher, 0.537
- C4U G6A C62G — higher, 0.54
- C4U G17A G18A C34U G56C — lower, ≤ 0.5
- C4U G18C G68C — higher, 0.535
- C4U G56A C60U — lower, ≤ 0.5
- C4U G9A A15U A20C C27A A65U — higher, 0.768
- C4U G23C C49A G68C — lower, ≤ 0.5
- C4U U7A A36U A45U A57G A70G — lower, ≤ 0.5
- C4U C34U U59A — lower, ≤ 0.5
- C4U G18C — higher, 0.651
- C4U G6A C31U C34U — lower, ≤ 0.5
- C4U G12C C27U — higher, 0.535
- C4U C49A A65U — higher, 0.583
- C4U U7C G10A A14U C27G A36G — lower, 0.505
- C4U C31U A37U — higher, 0.617
- C4U G10A C66U — higher, 0.663
- C4U G58C U64A — higher, 0.848
- C4U G9A C29A U53A — lower, ≤ 0.5
- C4U C31A A36G G44C — higher, 0.59
- C4U C49G G68A A70C — higher, 0.606
- C4U C31G G38A C61A G63A — lower, ≤ 0.5
- C4U G10A C24U A69C — higher, 0.769
- C4U G10A C24U A69U — higher, 0.838
- C4U G52C G67C — lower, ≤ 0.5
- C4U C33A G41C C60U A65U A69U — lower, ≤ 0.5
- C4U G58C — higher, 1.02
- C4U G58A — higher, 0.838
- C4U G6A A42C C66U — lower, ≤ 0.5
- C4U C55U C61U — higher, 0.673
- C4U C61G C66U A69U — lower, ≤ 0.5
- C4U U7G C34G G48C C61U — lower, ≤ 0.5
- C4U G12A C62G — higher, 0.53
- C4U U13C C66U A70C — higher, 0.618
- C4U U13C C30G C55U — higher, 0.761
- C4U C31U A43G C61A G63A A65U C66G — higher, 0.575
- C4U G9A G68A — higher, 0.968
- C4U G6A A20C C60G A65U A69G — lower, ≤ 0.5
- C4U G44C A70C — higher, 0.782
- C4U C46G C55U — higher, 0.576
- C4U G18A G23C C24G C46G A57G — lower, ≤ 0.5
- C4U G9A A57G — higher, 0.61
- C4U G51A — higher, 0.942
- C4U G51C — higher, 0.637
- C4U G41C A65G — higher, 0.65
- C4U G48A C60G — lower, ≤ 0.5
- C4U U7A U8A A40U C61U — lower, ≤ 0.5
- C4U G17C G44A C61U — higher, 0.556
- C4U G25A G50C U54C — lower, ≤ 0.5
- C4U G10A C49A U53A G67A — lower, ≤ 0.5
- C4U C55A U64A A65U — lower, ≤ 0.5
- C4U C49G A70G — higher, 0.602
- C4U C60G C61U G68A — lower, ≤ 0.5
- C4U C33A G68A — lower, ≤ 0.5
- C4U C34A C62U — higher, 0.566
- C4U G6A C61A — lower, ≤ 0.5
- C4U G12C — higher, 0.884
- C4U G10A C30U C49G G68A — higher, 0.585
- C4U G9A C29U — higher, 0.567
- C4U G10A G12A A42U — lower, ≤ 0.5
- C4U G52A A70C — higher, 0.646
- C4U G10A A36U — lower, ≤ 0.5
- C4U G52A C60A — higher, 0.823
- C4U U7C G23A A40U A42C — lower, ≤ 0.5
- C4U C49G G50C — lower, ≤ 0.5
- C4U G39C C60U — lower, ≤ 0.5
- C4U C62G G67A — lower, ≤ 0.5
